Reference: ChEMBL document CHEMBL4371052, “Diarylcarbonates are a new class of deubiquitinating enzyme inhibitor” (Bioorg Med Chem Lett, 2019)
The source made the active and inactive calls. The calls are words filed in the database; no cut-off is given here.

What was measured:
[1] = Inhibition of deubiquitinase in HEK293T cells expressing N-terminal HA-tagged ubiquitin assessed as stabilization of HMW-Ub proteins after 2 hrs by Western blot analysis; assay type: cell-based, Homo sapiens
Homo sapiens [2] = species on record: Homo sapiens; test: Inhibition of deubiquitinase in HEK293T cells expressing N-terminal HA-tagged ubiquitin assessed as stabilization of HMW-Ub proteins at 1 uM after 2 hrs by Western blot analysis; assay type: cell-based
[3] = molecular target: Ubiquitin carboxyl-terminal hydrolase 9X (Homo sapiens) (UniProt Q93008); test: Inhibition of recombinant His6-tagged USP9x catalytic domain (unknown origin) assessed as association constant using Ub-AMC as substrate by fluorescence assay
[4] = Inhibition of deubiquitinase in HEK293T cells assessed as stabilization of K48-linked HMW-Ub protein by Western blot analysis; assay type: cell-based, Homo sapiens
[5] = molecular target: Ubiquitin carboxyl-terminal hydrolase 7 (Homo sapiens) (UniProt Q93009); test: Inhibition of recombinant His6-tagged USP7 catalytic domain (unknown origin) assessed as association constant using Ub-AMC as substrate by fluorescence assay
Papain (Carica papaya) = molecular target: T1, Papain (Carica papaya) (UniProt P00784); test: Inhibition of papaya papain at 100 uM using Z-Arg-AMC as substrate preincubated for 30 mins followed by substrate addition by fluorescence assay
T1 sequence (whole entry): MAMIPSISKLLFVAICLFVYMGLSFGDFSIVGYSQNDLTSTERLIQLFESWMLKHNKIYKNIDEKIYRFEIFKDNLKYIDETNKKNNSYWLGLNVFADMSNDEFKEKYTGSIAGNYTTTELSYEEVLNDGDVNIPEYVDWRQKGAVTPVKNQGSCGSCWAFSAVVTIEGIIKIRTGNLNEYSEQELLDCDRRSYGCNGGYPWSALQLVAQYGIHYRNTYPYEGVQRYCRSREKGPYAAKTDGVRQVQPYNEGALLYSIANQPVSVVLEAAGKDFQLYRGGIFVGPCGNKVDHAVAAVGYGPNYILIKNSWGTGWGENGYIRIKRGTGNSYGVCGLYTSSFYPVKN
Method in brief: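 Enzyme (papain or ficin) preincubated 30 min with inhibitor at 100 μM, then Z-Arg-AMC substrate added at 300 μM; AMC release followed.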

[6] = molecular target: 26S proteasome (Homo sapiens) (UniProt Q99460+P49721+P20618+P28074+P28062+P28065+P28072+O00487+P25786+P25787+P25788+P25789+P28066+P60900+O14818+Q8TAA3+P40306+A5LHX3+P49720+P28070+Q99436+Q16186+P35998+P62191+P43686+P62333+P17980+P62195+Q13200+O43242+O00232+O00231+Q15008+P51665+Q9UNM6+P55036+P48556+P60896); test: Inhibition of 26S proteasome in HEK293T cells expressing GFP-fused Ub G76V mutant assessed as increase in GFP fluorescence; assay type: cell-based
Method in brief: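 HEK 293T cells expressing G76V Ub-GFP, a fusion uncleavable by DUBs that reports ubiquitin-proteasome flux, treated with compound. GFP fluorescence was the read-out, with bortezomib as proteasome-inhibitor reference.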

K562 = test: Inhibition of deubiquitinase in human K562 cells assessed as accumulation of K48-linked HMW-Ub protein at 50 uM measured after 2 hrs by Western blot analysis; assay type: cell-based
Method in brief: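 K562 cells exposed to compound at 50 μM for 2 h; K48-linked ubiquitin accumulation read by immunoblotting.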

[7] = molecular target: Ubiquitin carboxyl-terminal hydrolase 9X (Homo sapiens) (UniProt Q93008); test: Inhibition of USP9x in human K562 cells assessed as decrease in Bcr-Abl expression at 50 uM measured after 2 hrs by Western blot analysis; assay type: cell-based
Method in brief: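 K562 cells treated with 50 μM compound for 2 h. Lysates were sonicated in SDS, and Bcr-Abl was immunoblotted with anti-Abl antibody.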

Ficin (Ficus carica) = test: Inhibition of fig ficin at 100 uM using Z-Arg-AMC as substrate preincubated for 30 mins followed by substrate addition by fluorescence assay
[8] = Inhibition of deubiquitinase in COS1 cells expressing N-terminal HA-tagged ubiquitin assessed as stabilization of HMW-Ub proteins by Western blot analysis; assay type: cell-based, Chlorocebus aethiops
Method in brief: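 HMW-Ub decomposition followed in lysates of Cos-1 cells expressing HA-Ub; EC50 from inhibition of HMW-Ub loss; mean ± s.e.m. of at least 3 independent experiments.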

Homo sapiens [9] = species on record: Homo sapiens; test: Inhibition of deubiquitinase in HEK293T cells expressing N-terminal HA-tagged ubiquitin assessed as stabilization of HMW-Ub proteins by measuring half life at 250 uM after 2 hrs by Western blot analysis; assay type: cell-based
[10] = molecular target: Sentrin-specific protease 6 (Homo sapiens) (UniProt Q9GZR1); test: Inhibition of recombinant His6-tagged SENP6 catalytic domain (628 to 1112 residues) (unknown origin) at 1 to 25 uM using SUMO2-modified RanGap1 as substrate preincubated for 30 mins followed by substrate addition and measured after 10 mins by Western blot analysis
Method in brief: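 His6-SENP6 catalytic domain (aa 628-1112, 200 nM) treated with inhibitor 30 min at room temperature; SUMOylated His6-RanGap1 (aa 418-588, 3 μM) then added for 10 min at 37 °C; quenched in Laemmli buffer, SDS-PAGE, anti-His6 immunoblot.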

Homo sapiens [11] = species on record: Homo sapiens; test: Inhibition of deubiquitinase in HEK293T cells expressing N-terminal HA-tagged ubiquitin assessed as stabilization of HMW-Ub proteins by measuring half life at 500 uM after 2 hrs by Western blot analysis; assay type: cell-based
MCF7 = test: Cytotoxicity against human MCF7 cells assessed as decrease in cell viability treated every 24 hrs measured after 72 hrs by alamar blue assay; assay type: functional, cell-based
Method in brief: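 MCF7 or B16/F10 cells dosed with compound every 24 h. Viable cells were quantified with Alamar Blue after 72 h.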

Homo sapiens [12] = species on record: Homo sapiens; test: Inhibition of deubiquitinase in HEK293T cells expressing N-terminal HA-tagged ubiquitin assessed as stabilization of HMW-Ub proteins at 30 uM after 2 hrs by Western blot analysis; assay type: cell-based
Method in brief: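 Lysate of HEK 293T cells expressing HA-ubiquitin, incubated with inhibitor or DMSO vehicle at 37 °C for up to 2 h. Reactions quenched with reducing Laemmli buffer. Remaining high-molecular-weight ubiquitinated proteins assessed by SDS-PAGE and anti-HA immunoblot, relative to DMSO control at time 0. Duplicate runs.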

Homo sapiens [13] = species on record: Homo sapiens; test: Inhibition of deubiquitinase in HEK293T cells expressing N-terminal HA-tagged ubiquitin assessed as stabilization of HMW-Ub proteins at 25 uM after 2 hrs by Western blot analysis; assay type: cell-based
[14] = molecular target: Ubiquitin carboxyl-terminal hydrolase 9X (Homo sapiens) (UniProt Q93008); test: Inhibition of recombinant human N-terminal His6-tagged USP9x assessed as association constant using Cy5-UbVME as substrate preincubated for 15 mins followed by substrate addition and measured after 7 mins by fluorescence assay
Homo sapiens [15] = species on record: Homo sapiens; test: Inhibition of deubiquitinase in HEK293T cells expressing N-terminal HA-tagged ubiquitin assessed as stabilization of HMW-Ub proteins at 100 uM after 2 hrs by Western blot analysis; assay type: cell-based

Chain of Ubiquitin carboxyl-terminal hydrolase 9X (Homo sapiens) (Q93008 whole entry, the tested form may be a part): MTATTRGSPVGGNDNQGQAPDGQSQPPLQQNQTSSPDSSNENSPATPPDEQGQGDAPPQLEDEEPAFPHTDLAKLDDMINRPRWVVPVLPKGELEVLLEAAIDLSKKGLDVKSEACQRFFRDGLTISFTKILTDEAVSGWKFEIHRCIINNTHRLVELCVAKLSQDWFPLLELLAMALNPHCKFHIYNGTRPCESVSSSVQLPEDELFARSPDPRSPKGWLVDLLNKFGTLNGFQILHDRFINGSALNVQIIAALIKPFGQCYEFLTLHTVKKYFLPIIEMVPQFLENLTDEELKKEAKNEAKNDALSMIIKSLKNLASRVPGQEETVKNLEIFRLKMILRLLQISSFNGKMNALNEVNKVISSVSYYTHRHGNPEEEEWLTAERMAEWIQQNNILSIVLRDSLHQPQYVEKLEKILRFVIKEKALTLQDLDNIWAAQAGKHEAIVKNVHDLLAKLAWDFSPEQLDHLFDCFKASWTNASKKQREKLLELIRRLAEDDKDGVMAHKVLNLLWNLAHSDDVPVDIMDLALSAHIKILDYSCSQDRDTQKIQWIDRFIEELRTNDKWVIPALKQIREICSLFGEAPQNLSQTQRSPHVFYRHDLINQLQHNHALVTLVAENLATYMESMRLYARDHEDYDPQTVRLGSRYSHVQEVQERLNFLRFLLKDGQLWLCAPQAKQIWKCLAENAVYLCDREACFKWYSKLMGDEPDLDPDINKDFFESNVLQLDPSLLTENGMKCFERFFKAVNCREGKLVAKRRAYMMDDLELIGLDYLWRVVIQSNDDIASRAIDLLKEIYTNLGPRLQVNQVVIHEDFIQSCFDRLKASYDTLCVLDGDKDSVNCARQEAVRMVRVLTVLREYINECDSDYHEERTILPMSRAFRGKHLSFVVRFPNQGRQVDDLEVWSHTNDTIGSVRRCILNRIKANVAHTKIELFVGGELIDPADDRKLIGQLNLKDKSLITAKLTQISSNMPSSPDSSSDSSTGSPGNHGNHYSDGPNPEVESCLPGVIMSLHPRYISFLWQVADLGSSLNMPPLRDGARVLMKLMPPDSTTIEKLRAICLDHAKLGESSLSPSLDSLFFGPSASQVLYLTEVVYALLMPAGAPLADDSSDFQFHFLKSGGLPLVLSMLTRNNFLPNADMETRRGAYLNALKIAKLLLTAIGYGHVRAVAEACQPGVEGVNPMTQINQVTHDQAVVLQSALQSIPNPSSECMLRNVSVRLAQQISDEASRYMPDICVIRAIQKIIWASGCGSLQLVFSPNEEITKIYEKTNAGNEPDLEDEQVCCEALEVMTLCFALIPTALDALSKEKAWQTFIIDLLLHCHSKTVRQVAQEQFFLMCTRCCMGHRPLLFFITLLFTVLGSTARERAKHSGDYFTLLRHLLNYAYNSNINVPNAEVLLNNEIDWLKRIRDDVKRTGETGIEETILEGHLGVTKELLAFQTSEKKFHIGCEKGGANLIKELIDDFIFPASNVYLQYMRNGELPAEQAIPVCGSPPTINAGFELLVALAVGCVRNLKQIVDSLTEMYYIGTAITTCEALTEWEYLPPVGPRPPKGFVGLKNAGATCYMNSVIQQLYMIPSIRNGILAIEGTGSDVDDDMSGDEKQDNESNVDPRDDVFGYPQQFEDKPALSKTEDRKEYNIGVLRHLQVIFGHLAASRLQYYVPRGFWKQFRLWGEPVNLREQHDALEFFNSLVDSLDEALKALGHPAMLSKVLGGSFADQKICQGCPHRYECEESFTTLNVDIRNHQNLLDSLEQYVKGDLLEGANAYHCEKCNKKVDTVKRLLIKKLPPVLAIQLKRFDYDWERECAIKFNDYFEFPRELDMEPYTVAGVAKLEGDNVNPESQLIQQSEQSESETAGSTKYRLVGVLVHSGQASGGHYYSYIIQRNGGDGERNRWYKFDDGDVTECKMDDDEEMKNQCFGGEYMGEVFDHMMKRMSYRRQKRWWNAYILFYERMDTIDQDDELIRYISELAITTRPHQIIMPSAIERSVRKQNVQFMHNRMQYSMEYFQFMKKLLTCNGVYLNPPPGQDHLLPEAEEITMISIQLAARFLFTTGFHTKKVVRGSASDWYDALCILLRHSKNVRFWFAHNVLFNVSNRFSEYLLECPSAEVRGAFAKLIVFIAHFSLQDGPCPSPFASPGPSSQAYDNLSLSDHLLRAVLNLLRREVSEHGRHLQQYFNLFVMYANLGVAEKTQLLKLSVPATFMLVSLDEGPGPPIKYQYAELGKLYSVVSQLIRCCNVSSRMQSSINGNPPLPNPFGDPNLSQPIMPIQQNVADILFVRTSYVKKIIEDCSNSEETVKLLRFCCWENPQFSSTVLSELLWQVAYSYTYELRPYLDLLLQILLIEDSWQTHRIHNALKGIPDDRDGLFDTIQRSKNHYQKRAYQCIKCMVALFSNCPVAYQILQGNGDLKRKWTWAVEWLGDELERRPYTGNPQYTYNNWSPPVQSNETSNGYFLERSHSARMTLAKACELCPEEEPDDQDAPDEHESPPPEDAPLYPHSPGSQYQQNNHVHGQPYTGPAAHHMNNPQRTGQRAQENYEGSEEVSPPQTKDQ
Chain of Ubiquitin carboxyl-terminal hydrolase 7 (Homo sapiens) (Q93009 whole entry, looked up, the tested form may be a part): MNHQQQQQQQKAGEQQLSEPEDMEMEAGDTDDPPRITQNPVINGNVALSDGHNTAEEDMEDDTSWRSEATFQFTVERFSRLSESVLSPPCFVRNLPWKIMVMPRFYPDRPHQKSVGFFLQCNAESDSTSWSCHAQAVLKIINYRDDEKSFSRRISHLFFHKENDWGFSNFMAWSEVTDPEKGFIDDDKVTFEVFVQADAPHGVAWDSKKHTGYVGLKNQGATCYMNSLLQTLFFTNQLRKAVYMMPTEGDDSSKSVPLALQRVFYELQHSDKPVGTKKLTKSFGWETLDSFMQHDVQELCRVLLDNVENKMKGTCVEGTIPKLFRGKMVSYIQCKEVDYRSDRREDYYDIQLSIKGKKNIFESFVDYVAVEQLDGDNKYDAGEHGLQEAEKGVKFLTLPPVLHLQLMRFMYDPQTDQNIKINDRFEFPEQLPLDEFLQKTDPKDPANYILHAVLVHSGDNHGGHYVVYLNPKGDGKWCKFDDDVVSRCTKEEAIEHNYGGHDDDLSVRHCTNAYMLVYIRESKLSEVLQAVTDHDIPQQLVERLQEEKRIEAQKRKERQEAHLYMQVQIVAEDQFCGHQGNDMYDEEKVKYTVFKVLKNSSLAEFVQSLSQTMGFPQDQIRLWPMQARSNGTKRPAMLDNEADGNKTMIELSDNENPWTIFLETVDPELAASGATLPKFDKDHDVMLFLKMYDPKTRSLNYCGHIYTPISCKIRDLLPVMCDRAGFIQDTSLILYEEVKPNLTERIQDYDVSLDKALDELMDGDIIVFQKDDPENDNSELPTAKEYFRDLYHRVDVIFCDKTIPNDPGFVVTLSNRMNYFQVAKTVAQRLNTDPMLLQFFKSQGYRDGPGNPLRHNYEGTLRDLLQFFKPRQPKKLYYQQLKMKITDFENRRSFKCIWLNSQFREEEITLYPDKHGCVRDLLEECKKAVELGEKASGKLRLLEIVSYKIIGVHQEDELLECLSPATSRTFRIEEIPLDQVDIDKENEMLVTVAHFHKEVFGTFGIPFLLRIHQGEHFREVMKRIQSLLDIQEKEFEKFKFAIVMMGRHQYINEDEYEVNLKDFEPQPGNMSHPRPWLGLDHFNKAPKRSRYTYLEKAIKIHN
Chain of Sentrin-specific protease 6 (Homo sapiens) (Q9GZR1 whole entry, the tested form may be a part): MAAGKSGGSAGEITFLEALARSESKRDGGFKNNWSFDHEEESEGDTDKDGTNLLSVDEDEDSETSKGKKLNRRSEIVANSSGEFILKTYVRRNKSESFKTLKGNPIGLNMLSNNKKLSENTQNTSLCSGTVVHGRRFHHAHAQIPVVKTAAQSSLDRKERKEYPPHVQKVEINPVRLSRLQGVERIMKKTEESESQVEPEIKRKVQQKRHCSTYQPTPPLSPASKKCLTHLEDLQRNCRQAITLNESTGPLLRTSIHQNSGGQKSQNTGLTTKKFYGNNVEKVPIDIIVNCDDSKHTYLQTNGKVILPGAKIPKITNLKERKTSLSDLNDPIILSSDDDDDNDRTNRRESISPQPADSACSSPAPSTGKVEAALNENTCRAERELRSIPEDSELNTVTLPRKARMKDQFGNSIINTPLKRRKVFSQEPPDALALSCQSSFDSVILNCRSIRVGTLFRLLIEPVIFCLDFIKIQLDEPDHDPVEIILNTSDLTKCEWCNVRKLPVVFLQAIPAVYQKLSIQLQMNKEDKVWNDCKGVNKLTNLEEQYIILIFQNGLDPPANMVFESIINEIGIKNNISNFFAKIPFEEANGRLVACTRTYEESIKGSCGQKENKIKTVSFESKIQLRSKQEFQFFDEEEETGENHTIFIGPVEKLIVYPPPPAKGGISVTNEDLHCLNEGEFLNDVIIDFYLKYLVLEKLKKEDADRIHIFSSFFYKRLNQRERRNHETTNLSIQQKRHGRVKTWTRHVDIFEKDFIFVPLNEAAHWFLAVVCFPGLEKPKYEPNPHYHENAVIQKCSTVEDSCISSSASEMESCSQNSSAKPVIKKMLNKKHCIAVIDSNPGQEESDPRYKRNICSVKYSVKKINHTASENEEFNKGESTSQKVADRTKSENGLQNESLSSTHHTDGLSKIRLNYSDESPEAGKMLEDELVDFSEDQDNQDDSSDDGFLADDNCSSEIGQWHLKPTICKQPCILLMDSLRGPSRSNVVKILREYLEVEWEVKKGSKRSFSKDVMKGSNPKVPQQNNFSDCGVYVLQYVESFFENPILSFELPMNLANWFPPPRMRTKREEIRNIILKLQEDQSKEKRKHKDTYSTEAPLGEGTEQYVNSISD

For `O=C(Oc1ccccc1)Oc1ccc(CNCc2ccc(Cl)cc2)cc1`, the EC50 [1] was 300 µM.

For `NCc1ccc(CC(=O)Oc2ccccc2)cc1`, the EC50 [1] was > 150 µM.

In the case of `CC(C)C[C@H](NC(=O)[C@H](Cc1ccccc1)NC(=O)c1cnccn1)B(O)O`, the inhibition (Homo sapiens [2]) is reported as “inactive”.

With `Cc1ccc(OC(=O)Oc2cccc(C)c2)cc1` the EC50 [1] was > 150 µM.

In the case of `CC(C)(C)OC(=O)NCc1ccc(OC(=O)Oc2ccc3ccccc3c2)cc1`, the EC50 [1] is reported as > 150 µM.

Compound `N#CSc1cc(SC#N)c(N)nc1N` has a K [3] of 90 M⁻¹ s⁻¹.

Work on `NCc1ccc(OC(=O)Oc2ccc(F)cc2)cc1` yielded an EC50 [1] of 300 µM.

In the case of `NCc1ccc(OC(=O)Oc2cccc3ccccc23)cc1`, the EC50 [1] is reported as 40 µM, the EC50 [4] is reported as < 50 µM and the K [5] is reported as “inactive”. For the same compound, the K [3] was 17 M⁻¹ s⁻¹, the inhibition (Papain (Carica papaya)) was “inactive” and the inhibition [6] was “inactive”. For the same compound, the inhibition (K562) was “Active”, the inhibition [7] was “Active” and the inhibition (Ficin (Ficus carica)) was “inactive”.

`NCc1ccc(OC(=O)Oc2ccccc2Cl)cc1` showed an EC50 [1] of 60 µM.

In the case of `CC(C)COC(=O)Oc1ccc(CN)cc1`, the EC50 [1] is reported as > 500 µM.

With `NCc1ccc(OC(=O)Oc2ccc(Cl)cc2)cc1` the EC50 [1] was 30 µM, the EC50 [8] was 50 µM and the T1/2 (Homo sapiens [9]) was > 6 h. The EC50 [4] was < 50 µM, the K [5] was 13 M⁻¹ s⁻¹ and the K [3] was 18 M⁻¹ s⁻¹. The inhibition (Papain (Carica papaya)) was “inactive”, the inhibition [10] was “inactive” and the inhibition [6] was “inactive”. For the same compound, the inhibition (K562) was “Active”, the inhibition [7] was “Active” and the inhibition (Ficin (Ficus carica)) was “inactive”.

With `NCc1ccc(OC(=O)Oc2ccccc2)cc1` the T1/2 (Homo sapiens [11]) was > 0.5 h, the EC50 [1] was 210 µM and the EC50 [8] was 250 µM.

For `Oc1ccc2ccccc2c1`, the Activity (MCF7) was “inactive”.

For `CCC[C@H](NC(=O)/C(C#N)=C/c1cccc(Br)n1)c1ccccc1`, the K [5] was 66 M⁻¹ s⁻¹ and the K [3] was 50 M⁻¹ s⁻¹.

`COc1ccc(OC(=O)Oc2ccc(CN)cc2)cc1` showed an EC50 [1] of 260 µM.

With `NCc1ccc(OC(=O)Cc2ccccc2)cc1` the EC50 [1] was > 150 µM.

With `NCc1ccc(NC(=O)Oc2ccccc2)cc1` the EC50 [1] was > 150 µM.

With `CC(C)(C)CNCc1ccc(OC(=O)Oc2ccc3ccccc3c2)cc1` the EC50 [1] was 30 µM, the K [5] was 21 M⁻¹ s⁻¹ and the K [3] was “inactive”.

In the case of `Cc1cc(C(=O)CN2CCCC2)c(C)n1-c1ccc(F)cc1`, the inhibition (Homo sapiens [12]) is reported as “Active”.

With `CC(C)(C)OC(=O)NCc1ccc(OC(=O)Oc2ccc(Cl)cc2)cc1` the EC50 [1] was > 150 µM.

With `Cc1ccc(/C=C2\CNC/C(=C\c3ccc(C)cc3)C2=O)cc1` the inhibition (Homo sapiens [13]) was “Active”.

For `O=C(Oc1ccccc1)Oc1ccccc1`, the EC50 [1] was > 150 µM.

Work on `Cc1ccc(OC(=O)Oc2ccc(CN)cc2)cc1` yielded an EC50 [1] of 250 µM.

`S=C=NCCc1ccccc1` gave a K [14] of 150 M⁻¹ s⁻¹.

`CC(C)CNCc1ccc(OC(=O)Oc2ccc3ccccc3c2)cc1` showed an EC50 [1] of 70 µM.

In the case of `CC(C)(C)OC(=O)NCc1ccc(OC(=O)Oc2ccccc2)cc1`, the EC50 [1] is reported as > 150 µM.

For `NCc1ccc(OC(=O)Nc2ccccc2)cc1`, the EC50 [1] was > 150 µM.

With `NCc1ccc(OC(=O)Oc2ccc(Br)cc2)cc1` the EC50 [1] was 30 µM, the EC50 [8] was 40 µM and the EC50 [4] was < 50 µM. For the same compound, the K [5] was 8 M⁻¹ s⁻¹, the K [3] was 6 M⁻¹ s⁻¹ and the inhibition (Papain (Carica papaya)) was “inactive”. For the same compound, the inhibition [10] was “inactive”, the inhibition [6] was “inactive” and the inhibition (K562) was “Active”. For the same compound, the inhibition [7] was “Active” and the inhibition (Ficin (Ficus carica)) was “inactive”.

With `O=C1/C(=C/c2ccc([N+](=O)[O-])cc2)CS(=O)(=O)C/C1=C\c1ccc([N+](=O)[O-])cc1` the inhibition (Homo sapiens [15]) was “Active”.

In the case of `NCc1ccc(O)cc1`, the Activity (MCF7) is reported as “inactive”.

For `C=CC(=O)N1C/C(=C\c2ccc([N+](=O)[O-])cc2)C(=O)/C(=C/c2ccc([N+](=O)[O-])cc2)C1`, the K [3] was 140 M⁻¹ s⁻¹.

In the case of `COc1ccc(OC(=O)Oc2cccc(OC)c2)cc1`, the EC50 [1] is reported as > 150 µM.
